An excerpt weighted towards active compounds, which were near 1.7% of everything screened.
IDE cell activ = IDE (human) activation, cell-based | P14735 | HEK cells, FAbeta-B cleavage, fluorescence polarization; 0% vehicle, 100% cell-free pure enzyme wells | activation, % at 5.96 µM | 340,000 tested, 0.073% active | AID 493087;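 active means activation above the mean of all tested compounds plus 3 SD, set per screening campaign, cut at about 17% in these data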
Target sequence (P14735 whole entry, looked up): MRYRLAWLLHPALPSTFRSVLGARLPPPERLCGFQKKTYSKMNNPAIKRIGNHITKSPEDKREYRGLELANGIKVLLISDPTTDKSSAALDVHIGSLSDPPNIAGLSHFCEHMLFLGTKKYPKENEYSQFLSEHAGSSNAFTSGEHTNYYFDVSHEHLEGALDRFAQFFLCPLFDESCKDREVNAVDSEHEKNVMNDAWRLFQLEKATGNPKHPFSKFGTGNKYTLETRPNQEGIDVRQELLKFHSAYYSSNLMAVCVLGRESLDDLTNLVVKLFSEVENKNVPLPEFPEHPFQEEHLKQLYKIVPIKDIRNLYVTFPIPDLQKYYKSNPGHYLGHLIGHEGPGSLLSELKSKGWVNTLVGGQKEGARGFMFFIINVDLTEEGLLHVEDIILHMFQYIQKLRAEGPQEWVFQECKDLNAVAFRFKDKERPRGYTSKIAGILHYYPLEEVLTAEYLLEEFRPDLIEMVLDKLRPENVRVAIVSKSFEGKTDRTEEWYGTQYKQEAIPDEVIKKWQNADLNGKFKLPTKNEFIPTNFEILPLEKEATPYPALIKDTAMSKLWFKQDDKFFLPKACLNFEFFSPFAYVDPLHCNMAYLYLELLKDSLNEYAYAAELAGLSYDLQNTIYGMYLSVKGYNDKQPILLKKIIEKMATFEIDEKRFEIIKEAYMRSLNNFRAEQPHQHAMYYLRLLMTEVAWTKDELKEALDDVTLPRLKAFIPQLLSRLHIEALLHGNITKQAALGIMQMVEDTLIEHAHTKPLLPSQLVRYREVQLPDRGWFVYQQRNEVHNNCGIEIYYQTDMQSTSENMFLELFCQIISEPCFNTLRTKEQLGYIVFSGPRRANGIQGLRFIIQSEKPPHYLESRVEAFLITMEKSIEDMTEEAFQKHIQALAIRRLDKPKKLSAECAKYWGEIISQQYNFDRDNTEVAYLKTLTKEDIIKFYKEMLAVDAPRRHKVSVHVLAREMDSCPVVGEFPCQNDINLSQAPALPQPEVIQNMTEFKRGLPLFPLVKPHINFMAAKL
HNF4A DNA FP = change in binding of human HNF4 alpha to DNA; HNF4a-FITC DNA binding, fluorescence polarization, 1 h; P41235; activity change, % at 10 µM; AID 1224865; 360,000 tested, 0.3% active; in the data active means activity change above about 30%, passing the limit was not always enough
Rpn11 block = Rpn11 (human) deubiquitinase inhibition; O00487; human 26S proteasome, Ub4-pepOG fluorescence polarization; 20S core pre-blocked with epoxomicin; calls only at 20 µM; 360,000 tested, 0.59% active; AID 588493;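 active means inhibition at 20 µM, scaled to each plate's controls, above about 33%, limit read from the data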
CSN deneddyl inh = inhibitors of human CSN-mediated cullin deneddylation; inhibition, % at 12.5 µM; Q92905; AID 651999; Purified CSN, SCF-Nedd8-OG deneddylation, fluorescence polarization; 360,000 tested, 0.38% active;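 active means pattern-corrected inhibition above about 35%, with an unprinted fluorescence ratio check between 0.5 and 1.5, limit read from the data, passing the limit was not always enough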;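 further: 0% = enzyme with substrate and 100% = substrate without enzyme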
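Assay system: purified human Csn5 enzyme expressed in HEK293T cells; measure: % inhibition; also added: SCFSkp2-Nedd8OG substrate at 10 nM final; technique: fluorescence polarization; times: reaction 90 min, room temperature; medium: Tris buffer pH 7.5, NaCl, DTT, Tween-20, trehalose, ovalbumin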
TPT1 inh = inhibitors of Candida albicans tRNA 2'-phosphotransferase TPT1; recombinant caTPT1, FP RNA substrate dephosphorylation; inhibition, % at 5 µM; 300,000 tested, 0.81% active; AID 1962;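 active means inhibition above the mean of all tested compounds plus 3 SD, set per screening campaign, cut at about 24% in these data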;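 further: plate controls were DMSO alone for no effect and ferristatin control at 100 nM for full effect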
IDE inh = cellular human IDE inhibition; HEK cells, FAbetaB cleavage, fluorescence polarization; P14735; inhibition, % at 5.59 µM; 320,000 tested, 0.41% active; AID 434962;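 active means percent inhibition above the average of all tested compounds plus 3 SD, set per screening campaign, cut at about 16% in these data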;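 further: IDE supplied by intact live HEK cells; FP after avidin binding of uncleaved biotin substrate so inhibition keeps polarization high; 0% = DMSO wells and 100% = 60 µM reference IDE inhibitor Ii1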
Rpn11 confirm = Rpn11 inhibition confirmation, single concentration | purified human 26S proteasome, Ub4-pepOG fluorescence polarization; proteasome pretreated with epoxomicin | shares compounds with Rpn11 block | inhibition, % at 20 µM | 1,900 tested, 29% active
MMP-2 counter = blocks human MMP-2, flagging nonselective RPN11 hits | AID 602330 | recombinant MMP-2, FRET peptide cleavage fluorescence | 1,900 tested, 4% active | inhibition, % at 20 µM | shares compounds with Rpn11 block;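 further: human MMP-2 activated beforehand with APMA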
Thrombin FP = counter-screen for RPN11 inhibitors: inhibition of bovine thrombin. 1,900 tested, 13% active. inhibition, % at 20 µM. bovine thrombin cleavage of Ub4-pepOG, fluorescence polarization. AID 602333. shares compounds with Rpn11 block;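 active means mean inhibition at least 40% at 20 µM, or signal 3 deviations below plate average, so some actives read negative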;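 further: plate controls were thrombin with DMSO for no effect and buffer wells lacking thrombin for full effect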
An asterisk follows results filed as active; i = inactive; · = no result given; + = active, no number. Unless noted, no stated cut-off is given here; in the data, active means inhibition above about 40%; inactive means the rest.

SMILES	IDE cell activ	HNF4A DNA FP	Rpn11 block	CSN deneddyl inh	TPT1 inh	IDE inh	Rpn11 confirm	MMP-2 counter	Thrombin FP
Cc1ccc(Cn2c(/C=C/c3ccco3)nc3ccccc32)cc1	1.0	29.1	+	32.6	20.2	1.7	37.8	5.2	13.9
O=C(NCc1ccco1)C1CCCCN1S(=O)(=O)c1ccc(F)cc1 (configuration not stated)	0.1	19.1	+	-0.9	-0.6	3.7	-6.6	-2.8	-7.1
O=c1[nH]c(CSc2ncnc3sccc23)nc2cc(C(F)(F)F)ccc12	2.4	4.5	+	16.2	20.4	0.6	46.2*	-6.7	-8.7
O=C(O)c1ccccc1-c1ccc(C=c2sc3nc4cc(Br)cnc4n3c2=O)o1	·	-29.8	+	146.3	·	·	+	69.5*	184.3*
S=C(c1cn(CCOc2cccc3ccccc23)c2ccccc12)N1CCCC1	5.4	6.6	+	9.7	0.7	-0.2	51.8*	-34.2	27.9
COc1cc(NC(=O)c2ccccc2)ccc1NC(=O)c1cc2ccccc2o1	-5.0	0.4	i	2.8	-1.2	3.0	·	·	·
Cn1cncc1C#Cc1ccc2cc(C3(O)CCCCC3)oc(=O)c2c1	5.7	2.8	+	36.2*	·	-3.5	90.5*	6.3	30.9
COC(=O)/C(C#N)=C/c1c(N2CCN(c3ccc(OC)cc3)CC2)nc2c(C)cccn2c1=O	0.1	-2.1	i	16.4	5.2	1.5	·	·	·
COc1ccc(-n2c(=O)/c(=C\c3cccs3)s/c2=C(/C#N)C(=O)NCCN2CCOCC2)cc1	-1.8	4.0	+	27.2	21.8	5.5	38.3	14.8	43.7*
C=CCn1c(=O)/c(=C\c2ccsc2)s/c1=C(/C#N)C(=O)NCCN1CCOCC1	1.8	0.0	i	5.1	3.3	-0.9	·	·	·
CC(C)CC1C(=O)N(Cc2cn(CC3CCCCC3)nn2)CCS(=O)(=O)N1Cc1ccc(-c2cccc(C#N)c2)cc1 (configuration not stated)	2.7	1.9	i	-2.8	·	·	·	·	·
N#CCSc1nc2cc(C(=O)N3CCC(C(N)=O)CC3)ccc2c2nc3ccccc3n12	-13.4	-0.8	+	1.0	-0.5	10.9	40.0	-39.3	7.5
O=C(O)c1ccc(NC(=S)Nc2ccccc2)cc1	1.1	5.1	+	1.0	-0.8	6.2	6.7	7.0	-0.7
Cc1csc(SCC(=O)NC(C)c2ccc(F)cc2)n1 (configuration not stated)	2.9	-1.1	i	-5.4	-1.4	6.1	·	·	·
CCOC(=O)C1CCN(C(=O)CCc2nc3sc4c(c3c(=O)[nH]2)CCCC4)CC1	0.4	14.5	+	3.5	21.9	-0.2	66.8*	-3.6	46.5*
Fc1ccccc1-c1nc(-c2ccccc2)no1	0.9	-0.4	+	-0.7	0.7	6.9	5.6	10.7	-9.5
NS(=O)(=O)c1ccc(CCNC(=O)CCc2nc3sc4c(c3c(=O)[nH]2)CCCC4)cc1	1.6	1.4	+	7.8	9.6	4.4	26.3	-28.5	15.6
CCOC(=O)C1=C(N)n2c(s/c(=C\c3cccnc3)c2=O)=C(C(=O)OC)C1c1cccnc1 (configuration not stated)	4.8	-0.1	+	67.4*	-3.8	5.8	-16.2	-7.1	-23.4
CCc1ccc2nc(/N=C(\N)NC(=O)c3ccccc3)nc(C)c2c1	0.8	-2.2	i	3.2	-0.4	5.4	·	·	·
O=c1[nH]c(CSc2ncc(C(F)(F)F)cc2Cl)nc2ccccc12	1.0	-3.1	i	7.7	1.8	5.4	·	·	·
COc1ccc(-c2[nH]ncc2N=Nc2cc(C)cc(C)c2)cc1	5.1	3.7	i	-1.7	4.6	-3.0	·	·	·
CN(C)c1ccc(/C=N/OC(=O)Nc2ccccc2)cc1	4.6	-0.6	i	3.3	4.8	0.6	·	·	·
CCOc1ccc(N(CC(=O)NC2CCCCC2)C(=O)CCC(=O)Nc2nc(C)cs2)cc1	2.4	5.2	+	-1.2	2.4	-13.8	8.0	-29.8	-3.6
Cn1c2ccccc2c2n[nH]c(=O)nc21	-0.7	1.2	i	-5.9	-5.0	3.7	·	·	·
Cc1ccc(NC(=O)C(C)SCc2nc3sc(C)c(C)c3c(=O)[nH]2)nc1 (configuration not stated)	1.7	6.1	i	6.5	8.0	2.0	·	·	·
SMILES	IDE cell activ	HNF4A DNA FP	Rpn11 block	CSN deneddyl inh	TPT1 inh	IDE inh	Rpn11 confirm	MMP-2 counter	Thrombin FP
CN1/C(=C/C2CC(=O)NC2=O)C(C)(C)c2ccccc21 (configuration not stated)	1.6	8.7	i	-0.3	-6.0	-2.8	·	·	·
COC(=O)c1c(NC(=O)CN2CCCc3ccccc32)sc(C)c1C	2.2	0.9	i	1.9	10.8	0.6	·	·	·
C=CCNC(=S)N1CCOCC1	5.6	-3.0	i	-4.9	-4.3	-2.0	·	·	·
COc1ccc(C(=O)/C(C#N)=N/Nc2ccc([N+](=O)[O-])cc2)cc1	1.6	15.7	+	1.8	4.9	5.3	4.2	0.2	-29.4
O=C1c2ccccc2-c2onc3c(N4CCN(CCO)CC4)cc(N4CCN(C(=O)c5ccco5)CC4)c1c23	1.9	4.8	+	8.0	-10.7	-4.5	+	-92.3	+
Cc1c2c(=O)n(-c3nc4ccccc4s3)nc-2cc(O)n1Cc1ccccc1	3.9	-7.3	+	10.9	·	·	5.6	-14.5	6.5
O=C(NCCN1CCOCC1)c1ccc(N2CCCC2)c([N+](=O)[O-])c1	5.6	-2.9	i	-1.9	0.3	6.8	·	·	·
CCCCC(C(=O)NC1CCCC1)N(C(=O)c1snc(C(N)=O)c1N)c1ccc(C)cc1 (configuration not stated)	4.6	-0.2	i	6.4	-2.3	-3.7	·	·	·
CCCN(C(=O)c1ccc2c(SCC(=O)O)c3c(nc2c1)CCC3)c1cccc(C)c1	2.8	1.9	i	-0.4	-1.5	4.1	·	·	·
CC(=O)Nc1sc(C)c(C)c1C(=O)OCCOc1ccccc1	1.0	-45.5	+	-0.8	0.7	3.8	-5.4	-30.6	-16.6
CC(NC(=O)C1CCN(C(=O)c2cccs2)CC1)c1ccc(S(N)(=O)=O)cc1 (configuration not stated)	3.1	30.9	+	101.5*	·	1.6	62.7*	-116.9	-8.1
Cc1ccc2[nH]c(O)c(N=Nc3ccccc3C)c2c1	-2.6	7.4	+	2.9	2.8	3.1	64.5*	-38.3	-18.1
COC(=O)C1=CN(c2ccc(C(C)(C)C)cc2)C(N)=C(C#N)C1c1cccc([N+](=O)[O-])c1 (configuration not stated)	·	2.7	·	-5.1	·	·	·	·	·
Cc1cc(O)c(C(C)C)cc1N=Cc1ccccc1O	-2.2	21.2	+	8.5	-0.8	3.9	25.1	-20.4	24.0
C/C(O)=C(\C#N)P(=O)(c1ccccc1)c1ccccc1	-1.3	-1.4	i	2.1	-5.7	6.1	·	·	·
Cc1cccc(C(=O)Nc2ccc(N3CCN(c4ccc(C(F)(F)F)cn4)CC3)nc2)c1	-7.2	21.6	+	1.5	-0.8	4.7	-8.9	-39.0	3.8

Compound activity as filed in PubChem BioAssay.
